pIC50: −log10 of the molar value. Active and inactive are the calls of the source. No cut-off for these calls is given here.
Assays:
MDA-MB-231 [1] = assay: Induction of DNA damage in human MDA-MB-231 cells assessed as up-regulation of gammaH2AX expression at 2 to 15 uM by Western blot analysis; type: functional, cell-based
MDA-MB-231 [2] = assay: Antimigratory activity in human MDA-MB-231 cells up to 72 hrs by wound healing assay; type: functional, cell-based
Outline: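 Scratch assay: 1×10^5 cells/well grown to more than 80% confluence and wounded with a pipette tip. Cells then incubated with 0, 3 or 6 μM in serum-free DMEM for 72 h. The same field was imaged repeatedly over 3 days. Migration rate is wound filling, averaged over 10 fields; three independent experiments, mean ± SD.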

MDA-MB-231 [3] = assay: Induction of DNA damage in human MDA-MB-231 cells assessed as increase in gammaH2AX focal positive cells up to 20 uM after 24 hrs by SYBR Green1-staining based fluorescence microscopy; type: functional, cell-based
MDA-MB-231 [4] = assay: Cell cycle arrest in human MDA-MB-231 cells assessed as accumulation at G1 phase at 5 uM after 24 hrs by propidium iodide staining based flow cytometry (reference value: 49.40%)
A549 = assay: Antiproliferative activity against human A549 cells after 72 hrs by MTT assay; type: functional, cell-based; settings: A549, 72 h
Outline: (§1)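 A549, HeLa, HepG2 and normal liver L02 cells kept in DMEM with 10% FBS at 37 °C under 5% CO2. Plated at 5×10^3 cells/well for 24 h, then treated with graded concentrations for 72 h. Viability measured by MTT reduction (5 h), formazan dissolved in DMSO and read at 570 nm. Three repeats.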

MDA-MB-231 [5] = assay: Induction of DNA damage in human MDA-MB-231 cells assessed as increase in olive tail moment at 10 to 20 uM by comet assay; type: functional, cell-based
Outline: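 Neutral comet assay on cells treated with 0, 10 or 20 μM for 24 h. DNA stained with SYBR Green I and imaged by fluorescence microscopy. Olive tail moment measured on 50 randomly selected cells per slide.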

MDA-MB-231 [6] = assay: Induction of DNA damage in human MDA-MB-231 cells assessed as down-regulation of AKT expression at 2 to 15 uM by Western blot analysis; type: functional, cell-based
MDA-MB-231 [7] = assay: Cell cycle arrest in human MDA-MB-231 cells assessed as accumulation at S phase at 5 uM after 72 hrs by propidium iodide staining based flow cytometry (reference value: 42.60%); type: functional
MDA-MB-231 [8] = assay: Antiangiogenesis activity in human MDA-MB-231 cells xenografted in fil1:EGFP transgenic zebrafish sub-intestinal vessels assessed as inhibition of cell invasion at 5 uM measured every 24 hrs for 96 hrs by fluorescence microscopy; type: functional, cell-based
Outline: (§2)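 Tg(fli1:EGFP) embryos at 48 hpf injected with 10–50 nL of DiI-labelled cells (~10^7 cells/mL in serum-free DMEM) into the perivitelline space near the subintestinal vessels. Ten embryos per well kept in 2 mL aquaculture water with 0 or 5 μM for 96 h. Imaged every 24 h by fluorescence microscopy; tumour area and trunk/tail fluorescence quantified, n=10/group, three experiments.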

MDA-MB-231 [9] = assay: Induction of morphological changes in human MDA-MB-231 cells assessed as roughening of cell membrane surface with large and numerous particles at 5 to 20 uM after 72 hrs; type: functional, cell-based
MDA-MB-231 [10] = assay: Induction of morphological changes in human MDA-MB-231 cells assessed as unevening of cell membrane surface with large and numerous particles at 5 to 20 uM after 72 hrs; type: functional, cell-based
MDA-MB-231 [11] = assay: Cell cycle arrest in human MDA-MB-231 cells assessed as accumulation at G1 phase at 10 uM after 72 hrs by propidium iodide staining based flow cytometry (reference value: 49.40%); type: functional
MDA-MB-231 [12] = assay: Antimetastasis activity in human MDA-MB-231 cells assessed reduction in FAK protein expression at 5 to 15 uM after 72 hrs by Western blot analysis; type: functional, cell-based
Outline: (§3)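 Cells treated with 0, 5, 10 or 15 μM for 72 h. Lysates quantified by BCA, equal protein resolved on 10% tricine SDS-PAGE and transferred to nitrocellulose. Membranes blocked in 5% milk/TBST, then primary antibodies 1:1000 overnight at 4 °C and HRP secondary 1:2000 for 1 h at room temperature. Three independent experiments.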

MDA-MB-231 [13] = assay: Antiangiogenesis activity in human MDA-MB-231 cells xenografted in fil1:EGFP transgenic zebrafish sub-intestinal vessels assessed as inhibition of cell migration at 5 uM measured every 24 hrs for 96 hrs by fluorescence microscopy; type: functional, cell-based; outline: as §2
MDA-MB-231 [14] = assay: Antimetastasis activity in human MDA-MB-231 cells assessed as changes in cell morphology at 5 to 10 uM after 24 hrs by based laser confocal microscopy
MDA-MB-231 [15] = assay: Antiproliferative activity against human MDA-MB-231 cells after 72 hrs by MTT assay; type: functional, cell-based
Outline: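 MDA-MB-231 cells grown in DMEM with 10% FBS and penicillin/streptomycin at 37 °C under 5% CO2. Seeded at 5×10^3 cells/well for 24 h, then exposed to compound across a concentration range for 72 h. MTT (5 mg/mL in PBS) added for 5 h, formazan dissolved in DMSO, absorbance read at 570 nm. Three repeats.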

MDA-MB-231 [16] = assay: Cell cycle arrest in human MDA-MB-231 cells assessed as downregulation of cyclin A expression at 5 to 15 uM after 72 hrs by Western blot analysis; type: functional, cell-based; outline: as §3
MDA-MB-231 [17] = assay: Induction of DNA damage in human MDA-MB-231 cells assessed as up-regulation of p53 expression at 2 to 15 uM by Western blot analysis; type: functional, cell-based
MDA-MB-231 [18] = assay: Induction of apoptosis in human MDA-MB-231 cells assessed as early apoptotic cells at 15 uM after 72 hrs by annexin-V/propidium iodide double staining based flow cytometry (reference value: 0.02%); type: functional
MDA-MB-231 [19] = assay: Antitumor activity in human MDA-MB-231 cells xenografted in fil1:EGFP transgenic zebrafish sub-intestinal vessels assessed as reduction in tumor area at 5 uM measured every 24 hrs for 96 hrs by fluorescence microscopy; type: functional, cell-based; outline: as §2
MDA-MB-231 [20] = assay: Induction of apoptosis in human MDA-MB-231 cells assessed as late apoptotic cells at 5 uM after 72 hrs by annexin-V/propidium iodide double staining based flow cytometry (reference value: 0.12%); type: functional
L02 = assay: Antiproliferative activity against human L02 cells after 72 hrs by MTT assay; type: cell-based; settings: L02, 72 h; outline: as §1
MDA-MB-231 [21] = assay: Cell cycle arrest in human MDA-MB-231 cells assessed as accumulation at G2 phase at 15 uM after 72 hrs by propidium iodide staining based flow cytometry (reference value: 8%); type: functional
MDA-MB-231 [22] = assay: Cell cycle arrest in human MDA-MB-231 cells assessed as accumulation at G1 phase at 15 uM after 72 hrs by propidium iodide staining based flow cytometry (reference value: 49.40%); type: functional
MDA-MB-231 [23] = assay: Induction of apoptosis in human MDA-MB-231 cells assessed as up-regulation of PARP expression at 5 to 15 uM after 72 hrs by Western blot analysis; type: functional, cell-based; outline: as §3
MDA-MB-231 [24] = assay: Induction of apoptosis in human MDA-MB-231 cells assessed as early apoptotic cells at 10 uM after 72 hrs by annexin-V/propidium iodide double staining based flow cytometry (reference value: 0.02%); type: functional
MDA-MB-231 [25] = assay: Cell cycle arrest in human MDA-MB-231 cells assessed as up-regulation of p21 expression at 5 to 15 uM after 72 hrs by Western blot analysis; type: functional, cell-based; outline: as §3

- pIC50 (A549): 5.16
- pIC50 (MDA-MB-231 [15]; MDA-MB-231, 72 h): 4.88
SMILES: Cc1coc2c3ccc4c(c3c3[nH]c(-c5ccc(O)cc5)nc3c12)CCCC4(C)C
- Activity (MDA-MB-231 [1]): Active
- Activity (MDA-MB-231 [2]): Dose-dependent effect
- Activity (MDA-MB-231 [3]): Active
- Activity (MDA-MB-231 [4]): 42.38%
- Activity (MDA-MB-231 [5]): Active
- Activity (MDA-MB-231 [6]): Active
- Activity (MDA-MB-231 [7]): 46.41%
- Activity (MDA-MB-231 [8]): Active
- Activity (MDA-MB-231 [9]): Active
- Activity (MDA-MB-231 [10]): Active
- Activity (MDA-MB-231 [11]): 35.49%
- Activity (MDA-MB-231 [12]): Active
- Activity (MDA-MB-231 [13]): Active
- Activity (MDA-MB-231 [14]): Active
- Activity (MDA-MB-231 [15]): Dose-dependent effect
- Activity (MDA-MB-231 [16]): Active
- Activity (MDA-MB-231 [17]): Active
- Activity (MDA-MB-231 [18]): 6.73%
- Activity (MDA-MB-231 [19]): Active
- Activity (MDA-MB-231 [20]): 0.43%
- pIC50 (L02): 4.31
- Activity (MDA-MB-231 [21]): 10.12%
- Activity (MDA-MB-231 [22]): 35.37%
- Activity (MDA-MB-231 [23]): Active
- Activity (MDA-MB-231 [24]): 3.87%
- Activity (MDA-MB-231 [25]): Active

From ChEMBL document CHEMBL4257580, “Tanshinone-IIA-Based Analogues of Imidazole Alkaloid Act as Potent Inhibitors To Block Breast Cancer Invasion and Metastasis in Vivo” (J Med Chem, 2018)
